Experimental data from different studies.
Protocols differ between the studies behind these lines.
Target: Calcium/calmodulin-dependent protein kinase type IV (CAMK4, Homo sapiens, UniProt Q16566)
One construct used (Q16566 1-473): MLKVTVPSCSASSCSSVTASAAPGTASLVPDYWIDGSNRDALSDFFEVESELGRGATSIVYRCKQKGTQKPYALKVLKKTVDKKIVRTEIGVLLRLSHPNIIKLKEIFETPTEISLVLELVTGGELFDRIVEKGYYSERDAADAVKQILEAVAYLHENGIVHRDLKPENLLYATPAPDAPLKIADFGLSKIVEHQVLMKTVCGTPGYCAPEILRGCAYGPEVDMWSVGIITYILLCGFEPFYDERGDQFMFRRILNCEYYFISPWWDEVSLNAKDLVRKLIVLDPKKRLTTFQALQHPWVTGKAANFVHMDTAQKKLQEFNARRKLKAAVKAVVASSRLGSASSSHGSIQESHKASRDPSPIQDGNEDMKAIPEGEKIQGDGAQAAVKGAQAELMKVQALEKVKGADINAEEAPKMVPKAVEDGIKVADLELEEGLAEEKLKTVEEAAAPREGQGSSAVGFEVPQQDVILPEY

Structure (SMILES)	observed	method	concentration	remaining binding
CC(C)(O)c1cncc(-c2nc3ccc(F)cc3n2C2CC2)c1	cell-free assay	competition with immobilised ligand	1 µM	100%
O=C(NCCCN1CCOCC1)c1ccc(Nc2ncc(Cl)c(-c3ccc(Cl)s3)n2)cc1	binding	competition with immobilised ligand	1 µM	100%
COc1ccnn2ncc(-c3ccnc(N(C)C)n3)c12	binding	–	1 µM	100%
COc1cnc(Nc2cccc(S(N)(=O)=O)c2)nc1N1CCN(c2ccccc2)CC1	binding	competition with immobilised ligand	1 µM	100%
Cc1c(NC(=O)c2cc(C(N)=O)nc3cc(F)ccc23)c(C(F)(F)F)nn1Cc1ccc(C(C)(C)C)cc1	cell-free assay	competition with immobilised ligand	1 µM	90%
C[C@H]1CCN(c2nccc(-c3cnn4ncccc34)n2)C1	binding	–	1 µM	90%
C=CC(=O)N1CCC(C(=O)NCC(=O)N2CCN(c3nc(-c4cnc(N)nc4C(F)F)nc(N4CCOCC4)n3)CC2)CC1	binding	competition with immobilised ligand	1 µM	86%
O=C(NCC1CCOCC1)c1n[nH]cc1NC(=O)c1c(F)cccc1F	binding	competition with immobilised ligand	1 µM	100%
O=C(c1ccc(Nc2nccc(-c3cc4ccccc4s3)n2)cc1)N1CCC(N2CCCC2)CC1	binding	competition with immobilised ligand	1 µM	100%
F[C@@H]1CCN(c2nccc(-c3cnn4ncccc34)n2)C1	binding	–	1 µM	79%
CCN1CCN(Cc2ccc(C(=O)Nc3ccc(C)c(Oc4ccc5c(c4)CC(=O)N5)c3)cc2C(F)(F)F)CC1	binding	competition with immobilised ligand	1 µM	100%
O=C(c1ccc(Nc2ncc(Cl)c(-c3ccc(Cl)s3)n2)cc1)N1CCC(N2CCCC2)CC1	binding	competition with immobilised ligand	1 µM	100%
Cc1cc(-n2nc(Cc3cc(F)cc(C(F)(F)F)c3)nc2C)ccc1C(N)=O	cell-free assay	competition with immobilised ligand	1 µM	100%
COc1ncc2cc3ccccc3nc2c1C#N	cell-free assay	competition with immobilised ligand	5 µM	93%
CS(=O)(=O)c1cc(C2(NC(=O)c3cncc4c3cnn4-c3ccc(F)cc3)CC2)ccn1	cell-free assay	competition with immobilised ligand	1 µM	100%
CN(C)c1ncc(F)c(-c2cnn3ncccc23)n1	binding	–	1 µM	100%
CC1=C(C#N)[C@@H](c2ccc3[nH]nc(C)c3c2)C(C#N)=C(c2ccc(Cl)cc2)N1	cell-free assay	competition with immobilised ligand	1 µM	31.8%
c1cnn2ncc(-c3ccnc(N4CCC45COC5)n3)c2c1	binding	–	1 µM	100%
COc1ccc2c(O[C@@H]3C[C@H]4C(=O)N[C@]5(C(=O)O)CC5/C=C\CCCCC[C@H](NC(=O)OC5CCCC5)C(=O)N4C3)cc(-c3csc(NC(=O)C(C)C)n3)nc2c1C (stereo partly shown)	cell-free assay	competition with immobilised ligand	1 µM	95%
N[C@H]1CCN(c2nccc(-c3cnn4ncccc34)n2)C1	binding	–	1 µM	100%
C[C@H](NC(=O)c1cnc2n1[C@](C)(Cc1ccc(C#N)cc1)C(=O)N2c1cc(Cl)c(F)c(Cl)c1)C(=O)NC1(c2ccccn2)CC1	cell-free assay	competition with immobilised ligand	1 µM	100%
CN(C)c1nccc(-c2cnc3ncccn23)n1	binding	–	1 µM	100%
